Laboratory results: ChEMBL document CHEMBL1121761, “Antihypertensive pyrrolo[1,2-c]quinazolines and pyrrolo[1,2-c]quinazolinones” (1981)

Experiments:
Assay type in all cases: functional, Artery
Rattus norvegicus [1] = experiment: Change in systolic blood pressure after 25 mg/kg oral administration in spontaneous hypertensive rats after 4 hr
Method in brief: (§1)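 Reference agents were given orally to male SHR, four per dose, as a suspension in PEG 200/PEG 400/EtOH/pH 7.50 phosphate buffer vehicle at 0.5 mL/100 g. Systolic pressure was measured by tail cuff before dosing and at 2, 4 and 24 h after each dose. Predose and postdose levels were compared by paired Student's t test.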

Rattus norvegicus [2] = experiment: Change in systolic blood pressure after 12.5 mg/kg oral administration in spontaneous hypertensive rats after 24 hr; method in brief: as §1
Rattus norvegicus [3] = experiment: Change in systolic blood pressure after 25 mg/kg oral administration in spontaneous hypertensive rats after 2 hr; method in brief: as §1
Rattus norvegicus [4] = experiment: Change in systolic blood pressure after 12.5 mg/kg oral administration in spontaneous hypertensive rats after 4 hr; method in brief: as §1
Rattus norvegicus [5] = experiment: Change in systolic blood pressure after 12.5 mg/kg oral administration in spontaneous hypertensive rats after 2 hr; method in brief: as §1
Rattus norvegicus [6] = experiment: Change in systolic blood pressure after 25 mg/kg oral administration in spontaneous hypertensive rats after 24 hr; method in brief: as §1
Rattus norvegicus [7] = experiment: Change in systolic blood pressure after 33 mg/kg oral administration in spontaneous hypertensive rats after 2 hr; method in brief: as §1
Rattus norvegicus [8] = experiment: Change in systolic blood pressure after 100 mg/kg oral administration in spontaneous hypertensive rats after 2 hr
Method in brief: (§2)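 Male spontaneously hypertensive rats, four per dose, received oral doses suspended in 30% PEG 200, 10% PEG 400, 10% EtOH and 50% pH 7.50 phosphate buffer at 0.5 mL/100 g. A first dose of 100 mg/kg was followed by a second dose of 50 mg/kg. Tail-cuff systolic pressure was read before dosing and 2, 4 and 24 h after each dose. Postdose readings were compared with predose readings by paired Student's t test.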

Rattus norvegicus [9] = experiment: Change in systolic blood pressure after 33 mg/kg oral administration in spontaneous hypertensive rats after 24 hr; method in brief: as §1
Rattus norvegicus [10] = experiment: Change in systolic blood pressure after 33 mg/kg oral administration in spontaneous hypertensive rats after 4 hr; method in brief: as §1
Rattus norvegicus [11] = experiment: Change in systolic blood pressure after 100 mg/kg oral administration in spontaneous hypertensive rats after 24 hr; method in brief: as §2
Rattus norvegicus [12] = experiment: Change in systolic blood pressure after 100 mg/kg oral administration in spontaneous hypertensive rats after 4 hr; method in brief: as §2
Rattus norvegicus [13] = experiment: Change in systolic blood pressure after 50 mg/kg oral administration in spontaneous hypertensive rats after 4 hr; method in brief: as §2
Rattus norvegicus [14] = experiment: Change in systolic blood pressure after 50 mg/kg oral administration in spontaneous hypertensive rats after 24 hr; method in brief: as §2
Rattus norvegicus [15] = experiment: Change in systolic blood pressure after 50 mg/kg oral administration in spontaneous hypertensive rats after 2 hr; method in brief: as §2

COc1cc2nc(N3CCN(C(=O)c4ccco4)CC3)nc(N)c2cc1OC [PRAZOSIN]
Delta blood pressure (Rattus norvegicus [1]): 76.2
Delta blood pressure (Rattus norvegicus [2]): 13.7
Delta blood pressure (Rattus norvegicus [3]): 56.2
Delta blood pressure (Rattus norvegicus [4]): 48.2
Delta blood pressure (Rattus norvegicus [5]): 40
Delta blood pressure (Rattus norvegicus [6]): 41.2

CC(C)NCC(O)COc1cccc2ccccc12 (configuration not stated) [PROPRANOLOL]
Delta blood pressure (Rattus norvegicus [7]): 27.5
Delta blood pressure (Rattus norvegicus [8]): 18.7
Delta blood pressure (Rattus norvegicus [9]): 51.2
Delta blood pressure (Rattus norvegicus [10]): 28.7
Delta blood pressure (Rattus norvegicus [11]): 32.5
Delta blood pressure (Rattus norvegicus [12]): 45

CCOC(=O)c1cc2c3cc(C#N)ccc3ncn2c1
Delta blood pressure (Rattus norvegicus [13]): 33
Delta blood pressure (Rattus norvegicus [14]): 6.6
Delta blood pressure (Rattus norvegicus [8]): 11.6
Delta blood pressure (Rattus norvegicus [11]): 20
Delta blood pressure (Rattus norvegicus [15]): 21.6
Delta blood pressure (Rattus norvegicus [12]): 20

COc1ccc2c(c1)nc(O)n1cc(C)cc21
Delta blood pressure (Rattus norvegicus [13]): 31
Delta blood pressure (Rattus norvegicus [14]): 12
Delta blood pressure (Rattus norvegicus [8]): 6
Delta blood pressure (Rattus norvegicus [11]): 15
Delta blood pressure (Rattus norvegicus [15]): 28
Delta blood pressure (Rattus norvegicus [12]): 9

CCOC(=O)c1cc2c3cc(Cl)ccc3ncn2c1
Delta blood pressure (Rattus norvegicus [13]): 31.3
Delta blood pressure (Rattus norvegicus [14]): 7.5
Delta blood pressure (Rattus norvegicus [8]): 17.5
Delta blood pressure (Rattus norvegicus [11]): 5
Delta blood pressure (Rattus norvegicus [15]): 13.8
Delta blood pressure (Rattus norvegicus [12]): 16.3

CCOC(=O)c1cc2n(c1)CN(C)c1ccccc1-2
Delta blood pressure (Rattus norvegicus [13]): 26
Delta blood pressure (Rattus norvegicus [14]): 6.5
Delta blood pressure (Rattus norvegicus [8]): 29
Delta blood pressure (Rattus norvegicus [11]): 31

Cc1cc2c3ccccc3nc(O)n2c1
Delta blood pressure (Rattus norvegicus [14]): 35
Delta blood pressure (Rattus norvegicus [11]): 11
Delta blood pressure (Rattus norvegicus [15]): 46
Delta blood pressure (Rattus norvegicus [12]): 39

CCOC(=O)c1cc2n(c1)CN(C(=O)OCC)c1ccccc1-2
Delta blood pressure (Rattus norvegicus [13]): 42.5
Delta blood pressure (Rattus norvegicus [14]): 23.7
Delta blood pressure (Rattus norvegicus [8]): 6.2
Delta blood pressure (Rattus norvegicus [11]): 20
Delta blood pressure (Rattus norvegicus [15]): 18.7
Delta blood pressure (Rattus norvegicus [12]): 11.2

CC#Cc1c(C)cc2c3ccccc3nc(O)n12.Cl
Delta blood pressure (Rattus norvegicus [13]): 30
Delta blood pressure (Rattus norvegicus [14]): 42
Delta blood pressure (Rattus norvegicus [11]): 20.5
Delta blood pressure (Rattus norvegicus [12]): 27

CCOC(=O)c1cc2c3ccccc3n(CCC#N)c(=O)n2c1
Delta blood pressure (Rattus norvegicus [13]): 19
Delta blood pressure (Rattus norvegicus [14]): 59
Delta blood pressure (Rattus norvegicus [11]): 45
Delta blood pressure (Rattus norvegicus [12]): 2

CCOC(=O)c1cc2n(c1)CN(CCC#N)c1ccccc1-2
Delta blood pressure (Rattus norvegicus [13]): 38
Delta blood pressure (Rattus norvegicus [8]): 13.8
Delta blood pressure (Rattus norvegicus [11]): 1.2
Delta blood pressure (Rattus norvegicus [15]): 33
Delta blood pressure (Rattus norvegicus [12]): 11.3
